Results reported in ChEMBL document CHEMBL1139941, “Development of 6-benzyl substituted 4-aminocarbonyl-1,4-diazepane-2,5-diones as orally active human chymase inhibitors” (Bioorg Med Chem Lett, 2007).

How the values were obtained:
[1] = Stability in aqueous solution in pH 7 at 10 uM; type: physicochemical
How it was run: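 Compound at 10 µM incubated at 37 °C in 0.1 M phosphate buffer, pH 7.0, sampled at 0, 4 and 8 h; fraction remaining quantified by HPLC and reported as half-life.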

Mus musculus [2] = test: Inhibition of DNFB-induced ear edema in mouse chronic dermatitis model at 10 mg/kg, po after 24 hrs relative to control; type: functional
How it was run: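 Mouse chronic dermatitis model: DNFB painted repeatedly; compound dosed orally at 10 mg/kg once daily throughout the experimental period. Ear thickness read 24 h after the sixth DNFB painting; inhibition ratio calculated versus vehicle, significance by Student's t test.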

Cathepsin G = molecular target: T1, Cathepsin G (Homo sapiens, UniProt P08311); test: Inhibition of human cathepsin G
T1 sequence (P08311 whole entry): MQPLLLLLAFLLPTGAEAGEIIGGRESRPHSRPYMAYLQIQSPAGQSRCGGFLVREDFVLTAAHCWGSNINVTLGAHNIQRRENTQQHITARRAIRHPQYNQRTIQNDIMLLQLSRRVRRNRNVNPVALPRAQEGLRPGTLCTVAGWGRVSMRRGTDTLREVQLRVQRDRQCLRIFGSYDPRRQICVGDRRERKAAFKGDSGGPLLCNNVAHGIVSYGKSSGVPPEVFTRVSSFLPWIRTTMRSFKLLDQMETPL

[3] = Inhibition of bovine alpha chymotrypsin; set-up: species or system Bos taurus
[4] = Inhibition of bovine trypsin; set-up: species or system Bos taurus
[5] = Inhibition of human elastase
Chymase = molecular target: T2, Chymase (Homo sapiens, UniProt P23946); test: Inhibition of human recombinant chymase
T2 sequence (P23946 whole entry): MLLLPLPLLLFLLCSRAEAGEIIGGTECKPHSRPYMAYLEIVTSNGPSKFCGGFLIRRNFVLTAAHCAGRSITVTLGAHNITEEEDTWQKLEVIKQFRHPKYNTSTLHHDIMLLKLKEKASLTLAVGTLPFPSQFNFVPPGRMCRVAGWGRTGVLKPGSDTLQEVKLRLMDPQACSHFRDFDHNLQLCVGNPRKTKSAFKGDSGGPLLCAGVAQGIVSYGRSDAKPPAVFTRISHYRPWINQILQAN

Mus musculus [6] = test: Inhibition of DNFB-induced ear edema in mouse chronic dermatitis model at 10 mg/kg, ip after 24 hrs relative to control; type: functional; conditions: route intraperitoneal
How it was run: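 Chronic dermatitis in mice induced by repeated DNFB painting; intraperitoneal dosing at 10 mg/kg once daily over the experimental period. Ear thickness measured 24 h after sixth DNFB application, expressed as inhibition ratio against vehicle group; Student's t test.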

Which half-life at 10 µM [1] does the source give for CC[C@@H](NC(=O)N1CC(=O)NC[C@@H](Cc2cc(Cl)ccc2OC)C1=O)c1cccc(C(=O)O)c1 here?
Its half-life at 10 µM is 7.4 h.

What about the inhibition in vivo at 10 mg/kg (Mus musculus [2]) of the same compound?
The inhibition in vivo at 10 mg/kg was 22.9%.

What about the IC50 (Cathepsin G) of the same compound?
The IC50 was 8 µM.

What about the IC50 [3] of the same compound?
Its IC50 is 56 µM.

What about the IC50 [4] of the same compound?
The IC50 was greater than 100 µM.

What about the IC50 [5] of the same compound?
The IC50 was greater than 100 µM.

For CCC(NC(=O)N1CC(=O)NCC(Cc2cc(Cl)ccc2OC)C1=O)c1ccccc1 (centres undefined), which half-life at 10 µM [1] is on record?
The half-life at 10 µM was 6.3 h.

For COc1ccc(Cl)cc1CC1CNC(=O)CN(C(=O)NC(c2ccccc2)C(C)C)C1=O (centres undefined), which half-life at 10 µM [1] is on record?
Its half-life at 10 µM is 8 h.

Which results are given for CC[C@@H](NC(=O)N1CC(=O)NC[C@@H](Cc2cc(Cl)ccc2OC)C1=O)c1ccc(C(=O)O)c(N)c1?
half-life at 10 µM [1]: 6.7 h; inhibition in vivo at 10 mg/kg (Mus musculus [2]): 29.7%; IC50 (Cathepsin G): 16 µM; IC50 [3]: > 100 µM; IC50 [4]: > 100 µM; IC50 [5]: > 100 µM

With COc1ccc(Cl)cc1CC1CNC(=O)CN(C(=O)NC(C)c2ccccc2)C1=O (centres undefined) as the compound, how does the half-life at 10 µM [1] read?
Its half-life at 10 µM is 6.2 h.

With CC[C@@H](NC(=O)N1CC(=O)NC[C@H](Cc2cc(Cl)ccc2OC)C1=O)c1ccc(C(=O)O)c(N)c1 as the compound, how does the half-life at 10 µM [1] read?
Its half-life at 10 µM is 6.1 h.

What about the inhibition in vivo at 10 mg/kg (Mus musculus [2]) of the same compound?
The inhibition in vivo at 10 mg/kg was 35.8%.

What about the IC50 (Cathepsin G) of the same compound?
The IC50 was 28 µM.

And the IC50 [3]?
The IC50 was 23 µM.

And the IC50 [4]?
The IC50 was greater than 100 µM.

And the IC50 [5]?
Its IC50 is greater than 100 µM.

With CCCC(NC(=O)N1CC(=O)NCC(Cc2cc(Cl)ccc2OC)C1=O)c1ccccc1 (centres undefined) as the compound, how does the half-life at 10 µM [1] read?
Its half-life at 10 µM is 7.6 h.

Which half-life at 10 µM [1] does the source give for COc1ccc(Cl)cc1CC1CNC(=O)CN(C(=O)NCc2ccccc2)C1=O (racemic) here?
The half-life at 10 µM was 6.8 h.

Which half-life at 10 µM [1] does the source give for COc1ccc(Cl)cc1CC1CNC(=O)CN(C(=O)NCCc2ccccc2)C1=O (racemic) here?
Its half-life at 10 µM is 12.9 h.

With COc1ccc(Cl)cc1CC1CNC(=O)CN(C(=O)NC(c2ccccc2)c2ccccc2)C1=O (racemic) as the compound, how does the half-life at 10 µM [1] read?
The half-life at 10 µM was 16.5 h.

And the IC50 (Chymase)?
The IC50 was greater than 100 µM.

Which results are given for COc1ccc(Cl)cc1CC1CNC(=O)CN(C(=O)N(C)Cc2ccccc2)C1=O (racemic)?
half-life at 10 µM [1]: > 48 h; IC50 (Chymase): > 100 µM

For C[C@]12C=CC(=O)C=C1CC[C@@H]1[C@@H]2[C@@H](O)C[C@@]2(C)[C@H]1CC[C@]2(O)C(=O)CO [PREDNISOLONE], which inhibition in vivo at 10 mg/kg (Mus musculus [6]) is on record?
Its inhibition in vivo at 10 mg/kg is 54.6%.
